Experimental data published in ChEMBL document CHEMBL5247621, “From dopamine 4 to sigma 1: Synthesis, SAR and biological characterization of a piperidine scaffold of σ1 modulators” (Eur J Med Chem, 2022).

Tests used:
[1] = molecular target: T1, Sigma non-opioid intracellular receptor 1 (Homo sapiens, UniProt Q99720); assay: Displacement of [3H] Pentazocine from sigma 1 receptor in HEK293 cell membrane; type: cell membranes; details: read-out: Ki
[2] = Plasma protein binding in human assessed as unbound fraction; type: ADME, cell-free
How it was run: (§1)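 Plasma protein binding by equilibrium dialysis in human or mouse plasma, reported as fraction unbound (fu).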

[3] = Plasma protein binding in mouse assessed as unbound fraction; type: ADME; how it was run: as §1
[4] = molecular target: T1, Sigma non-opioid intracellular receptor 1; assay: Displacement of [3H] Pentazocine from sigma 1 receptor in HEK293 cell membrane assessed as inhibition constant relative to control; type: cell membranes; set-up: scale not given: the % may be the effect or the level left
How it was run: (§2)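 Competitive radioligand binding in membranes harvested from HEK293 cells, with one radioligand per target: [3H]N-methylspiperone for D2, D3 and D4; [3H]SCH23390 for D1 and D5; [3H]pentazocine for σ1; [3H]DTG for σ2. Ki derived from inhibition of binding, each run in triplicate.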

[5] = molecular target: T2, D(4) dopamine receptor (Homo sapiens) (UniProt P21917); assay: Displacement of [3H]N-methylspiperone from D4 receptor in HEK293 cell membrane assessed as inhibition constant at 10 uM relative to control; type: cell membranes; set-up: scale not given: the % may be the effect or the level left
T2 sequence (whole entry): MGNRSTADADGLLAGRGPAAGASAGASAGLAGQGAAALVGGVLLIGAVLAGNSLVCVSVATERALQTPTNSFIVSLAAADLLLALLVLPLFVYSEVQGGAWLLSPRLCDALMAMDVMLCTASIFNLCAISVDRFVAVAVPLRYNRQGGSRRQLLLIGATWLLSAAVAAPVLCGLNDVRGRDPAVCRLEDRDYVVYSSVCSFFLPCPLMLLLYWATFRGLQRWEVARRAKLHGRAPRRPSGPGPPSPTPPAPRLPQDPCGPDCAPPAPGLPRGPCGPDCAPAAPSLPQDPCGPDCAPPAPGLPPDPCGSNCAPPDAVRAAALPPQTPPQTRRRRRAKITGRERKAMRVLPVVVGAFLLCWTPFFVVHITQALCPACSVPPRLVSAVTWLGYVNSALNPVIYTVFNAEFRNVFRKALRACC

[6] = molecular target: Sigma intracellular receptor 2 (Homo sapiens, UniProt Q5BJF2); assay: Displacement of [3H]DTG from sigma-2 receptor in HEK293 cell membrane assessed as inhibition constant; type: cell membranes; how it was run: as §2
Chain of Sigma intracellular receptor 2 (Q5BJF2 whole entry): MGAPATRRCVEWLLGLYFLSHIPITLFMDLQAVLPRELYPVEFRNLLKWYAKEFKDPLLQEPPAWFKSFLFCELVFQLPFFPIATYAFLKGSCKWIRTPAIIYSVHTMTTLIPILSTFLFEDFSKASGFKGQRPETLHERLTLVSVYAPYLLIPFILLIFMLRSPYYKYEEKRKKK

[7] = molecular target: D(1A) dopamine receptor (Homo sapiens, UniProt P21728); assay: Displacement of [3H]SCH23390 from D1 receptor in HEK293 cell membrane assessed as inhibition constant; type: cell membranes; how it was run: as §2
Chain of D(1A) dopamine receptor (P21728 whole entry): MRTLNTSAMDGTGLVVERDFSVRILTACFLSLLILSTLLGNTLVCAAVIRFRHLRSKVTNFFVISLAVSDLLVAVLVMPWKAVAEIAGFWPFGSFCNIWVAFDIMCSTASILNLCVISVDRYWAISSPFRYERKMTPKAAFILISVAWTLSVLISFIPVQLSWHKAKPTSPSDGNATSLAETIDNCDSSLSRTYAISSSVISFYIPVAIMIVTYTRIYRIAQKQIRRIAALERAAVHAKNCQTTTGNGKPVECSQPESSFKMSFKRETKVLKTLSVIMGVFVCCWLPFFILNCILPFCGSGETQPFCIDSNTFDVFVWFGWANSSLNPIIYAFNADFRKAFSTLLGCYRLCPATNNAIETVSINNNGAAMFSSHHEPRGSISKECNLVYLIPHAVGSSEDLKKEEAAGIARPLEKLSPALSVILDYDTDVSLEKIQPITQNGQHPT

[8] = molecular target: D(2) dopamine receptor (Homo sapiens, UniProt P14416); assay: Displacement of [3H]N-methylspiperone from D2 receptor in HEK293 cell membrane assessed as inhibition constant; type: cell membranes; how it was run: as §2
Chain of D(2) dopamine receptor (P14416 whole entry): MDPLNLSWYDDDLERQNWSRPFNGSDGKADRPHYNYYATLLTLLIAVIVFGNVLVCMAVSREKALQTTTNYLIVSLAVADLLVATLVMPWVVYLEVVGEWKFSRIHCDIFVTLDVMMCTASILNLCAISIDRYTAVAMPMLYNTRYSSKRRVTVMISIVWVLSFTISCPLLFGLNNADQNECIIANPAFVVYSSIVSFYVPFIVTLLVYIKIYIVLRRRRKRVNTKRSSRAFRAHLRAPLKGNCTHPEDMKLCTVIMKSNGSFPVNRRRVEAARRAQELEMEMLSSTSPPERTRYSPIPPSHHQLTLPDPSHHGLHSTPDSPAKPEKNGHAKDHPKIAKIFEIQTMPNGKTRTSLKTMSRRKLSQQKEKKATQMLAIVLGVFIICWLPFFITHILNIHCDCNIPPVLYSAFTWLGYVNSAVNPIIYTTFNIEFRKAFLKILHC

[9] = molecular target: D(3) dopamine receptor (Homo sapiens, UniProt P35462); assay: Displacement of [3H]N-methylspiperone from D3 receptor in HEK293 cell membrane assessed as inhibition constant; type: cell membranes; how it was run: as §2
Chain of D(3) dopamine receptor (P35462 whole entry): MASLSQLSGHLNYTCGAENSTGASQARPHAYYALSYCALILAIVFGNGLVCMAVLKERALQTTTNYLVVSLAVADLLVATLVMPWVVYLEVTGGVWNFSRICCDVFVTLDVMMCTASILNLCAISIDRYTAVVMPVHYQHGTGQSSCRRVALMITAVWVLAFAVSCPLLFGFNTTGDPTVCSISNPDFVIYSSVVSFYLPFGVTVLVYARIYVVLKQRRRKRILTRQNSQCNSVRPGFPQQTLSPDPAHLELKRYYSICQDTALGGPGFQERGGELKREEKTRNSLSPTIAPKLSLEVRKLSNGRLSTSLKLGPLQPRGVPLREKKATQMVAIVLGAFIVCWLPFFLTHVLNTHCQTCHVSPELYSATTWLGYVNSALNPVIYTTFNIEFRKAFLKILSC

[10] = molecular target: D(1B) dopamine receptor (Homo sapiens, UniProt P21918); assay: Displacement of [3H]SCH23390 from D5 receptor in HEK293 cell membrane assessed as inhibition constant; type: cell membranes; how it was run: as §2
Chain of D(1B) dopamine receptor (P21918 whole entry): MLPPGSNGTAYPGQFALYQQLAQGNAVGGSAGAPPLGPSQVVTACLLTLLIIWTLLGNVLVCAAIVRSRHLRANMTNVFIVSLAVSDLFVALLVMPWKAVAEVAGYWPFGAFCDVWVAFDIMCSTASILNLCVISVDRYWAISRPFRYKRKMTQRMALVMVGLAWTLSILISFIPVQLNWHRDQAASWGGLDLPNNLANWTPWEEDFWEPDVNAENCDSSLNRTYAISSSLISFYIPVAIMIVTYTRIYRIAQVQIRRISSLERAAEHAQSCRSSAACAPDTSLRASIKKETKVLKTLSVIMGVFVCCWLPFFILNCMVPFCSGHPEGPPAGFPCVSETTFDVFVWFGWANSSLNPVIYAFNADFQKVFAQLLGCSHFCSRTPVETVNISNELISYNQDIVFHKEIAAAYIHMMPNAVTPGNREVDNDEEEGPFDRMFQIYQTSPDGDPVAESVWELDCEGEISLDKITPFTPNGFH

[11] = molecular target: T3, D(4) dopamine receptor (Homo sapiens, UniProt P21917); assay: Displacement of [3H]N-methylspiperone from D4 receptor in HEK293 cell membrane; type: cell membranes
T3 sequence (P21917 whole entry): T2 sequence (whole entry)

[12] = molecular target: T1, Sigma non-opioid intracellular receptor 1; assay: Binding affinity to sigma 1 receptor in human Jurkat cells; type: cell-based
[13] = Half life in mouse plasma at 5 mg/kg, ip measured after 24 hrs; type: ADME, organism-based; details: in vivo
How it was run: (§3)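 Discrete mouse study, single intraperitoneal dose of 5 mg/kg in 10% DMSO/10% Cremophor EL/30% PEG400/50% water. Plasma and brain concentrations followed over 24 h. Parameters estimated by non-compartmental analysis.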

[14] = Half life in mouse brain at 5 mg/kg, ip measured after 24 hrs; type: ADME, organism-based; details: in vivo; how it was run: as §3
[15] = Mean residence time in mouse plasma at 5 mg/kg, ip measured after 24 hrs; type: ADME, organism-based; details: in vivo; how it was run: as §3
[16] = Mean residence time in mouse brain at 5 mg/kg, ip measured after 24 hrs; type: ADME, organism-based; details: in vivo; how it was run: as §3
[17] = Tmax in mouse plasma at 5 mg/kg, ip measured after 24 hrs; type: ADME, organism-based; details: in vivo; how it was run: as §3
[18] = Tmax in mouse brain at 5 mg/kg, ip measured after 24 hrs; type: ADME, organism-based; details: in vivo; how it was run: as §3
[19] = Cmax in mouse plasma at 5 mg/kg, ip measured after 24 hrs; type: ADME, organism-based; set-up: dose 5 mg/kg, time 24 hrs, route ip; details: in vivo; how it was run: as §3
[20] = Cmax in mouse brain at 5 mg/kg, ip measured after 24 hrs; type: ADME, organism-based; set-up: time 24 hrs, dose 5 mg/kg, route ip; how it was run: as §3
[21] = AUC(infinity) in mouse plasma at 5 mg/kg, ip measured after 24 hrs; type: ADME, organism-based; set-up: dose 5 mg/kg, time 24 hrs, route ip; details: in vivo; how it was run: as §3
[22] = AUC(infinity) in mouse brain at 5 mg/kg, ip measured after 24 hrs; type: ADME, organism-based; set-up: dose 5 mg/kg, time 24 hrs, route ip; how it was run: as §3
[23] = Ratio of total drug concentration in mouse brain to plasma at 5 mg/kg, ip measured after 1 hr; type: ADME, organism-based
How it was run: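 Mice received 5 mg/kg IP in 10% DMSO/10% Cremophor EL/30% PEG400/50% water. Kp is total brain concentration divided by total plasma concentration, taken at 1 h and 5 h post-dose.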

[24] = Ratio of free drug concentration in mouse brain to plasma at 5 mg/kg, ip measured after 1 hr; type: ADME, organism-based
How it was run: (§4)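 Mice received 5 mg/kg IP in 10% DMSO/10% Cremophor EL/30% PEG400/50% water. Kp,uu is free brain over free plasma concentration at 1 h and 5 h. Free levels are corrected with unbound fractions measured in mouse plasma protein binding and in mouse brain homogenate binding.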

[25] = Ratio of free drug concentration in mouse brain to plasma at 5 mg/kg, ip measured after 5 hrs; type: ADME, organism-based; details: read-out: K(p,uu,brain); how it was run: as §4

T1 sequence (Q99720 whole entry): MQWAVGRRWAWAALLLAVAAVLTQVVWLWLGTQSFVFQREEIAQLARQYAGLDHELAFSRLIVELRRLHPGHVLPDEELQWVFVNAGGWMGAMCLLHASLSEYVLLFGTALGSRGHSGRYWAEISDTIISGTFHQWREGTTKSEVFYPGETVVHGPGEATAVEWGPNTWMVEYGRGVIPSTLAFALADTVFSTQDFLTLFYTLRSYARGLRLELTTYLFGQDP

COc1ccc(CN2CCC[C@H](OCc3ccc(C)cc3)C2)cc1F
Ki [1]: 5.5 nM
Fu [2]: 1.3%
Fu [3]: 2.5%

Cc1cccc(CO[C@H]2CCCN(Cc3cn4ccccc4n3)C2)n1
Activity [4]: 39%
Activity [5]: 23%

Cc1ccccc1CO[C@H]1CCCN(Cc2ccc3c(cnn3C)c2)C1
Ki [1]: 37 nM
Activity [5]: 65%
Ki [6]: 239 nM
Fu [2]: 4.3%
Ki [7]: > 10000 nM
Fu [3]: 8.8%

Cn1cnc2cc(CN3CCC(OCc4cccc(C(F)(F)F)c4)CC3)ccc21
Ki [1]: 12 nM

COc1ccc(CN2CCC[C@H](OCc3cccc(F)c3)C2)cc1F
Ki [1]: 4.3 nM

Fc1ccc(CN2CCCC3(CCN(Cc4cc5ccc(Cl)cc5[nH]4)C3)C2)cc1F (stereo unspecified)
Ki [1]: 7.1 nM
Activity [5]: 39%
Ki [6]: 30 nM
Ki [8]: > 10000 nM
Ki [9]: 345 nM
Ki [10]: > 10000 nM
Ki [7]: 1530 nM

Fc1cccc(CO[C@H]2CCCN(Cc3cn4ccccc4n3)C2)c1
Ki [1]: 490 nM
Ki ([11]; read-out: Ki): 1210 nM

Cc1ccccc1CO[C@H]1CCCN(Cc2cn3ccccc3n2)C1
Ki [1]: 503 nM
Activity [5]: 60%

FC(F)(F)Oc1cccc(CO[C@H]2CCCN(Cc3cn4ccccc4n3)C2)c1
Ki [1]: 35 nM

Fc1ccc2c(CN3CCC(F)(F)[C@H](CCc4ccccc4)C3)c[nH]c2c1
Ki [1]: 52 nM
Ki ([11]; read-out: Ki): 3.5 nM

Fc1ccc(COC2CCN(Cc3cc4ccc(Cl)cc4[nH]3)CC2)cc1F
Ki [1]: 8.1 nM
Fu [2]: < 0.3%

Cc1csc(OC[C@@H]2CN(Cc3cn4ccccc4n3)CCO2)n1
Ki ([11]; read-out: Ki): 1560 nM
Activity [4]: 6%

Cc1c(Cl)cccc1NC(=O)CN1CCC2(CCCN(Cc3ccc(F)c(F)c3)C2)C1 (stereo unspecified)
Ki [1]: 19 nM
Activity [5]: 23%

Fc1ccc(COC2CCN(Cc3ccc4[nH]cnc4c3)CC2)cc1F
Ki [1]: 8.3 nM
Ki [12]: 12 nM
Ki [6]: 166 nM
Ki [10]: > 10000 nM
Ki [7]: > 10000 nM
t1/2 [13]: 2.14 h
t1/2 [14]: 9.11 h
MRT [15]: 2.12 h
MRT [16]: 8.43 h
Tmax [17]: 0.28 h
Tmax [18]: 0.56 h
Cmax [19]: 527 ng/mL
Cmax [20]: 860 ng/mL
AUC [21]: 952 ng·h/mL
AUC(0-inf) [22]: 4560 ng·h/mL
Kp [23]: 2.78
K(p,uu,brain) [24]: 1.59
Kp uu at 5 h [25]: 6.44

FC(F)(F)c1cccc(COC2CCN(Cc3cc4ccc(Cl)cc4[nH]3)CC2)c1
Ki [1]: 14 nM
Ki ([11]; read-out: pKi (converted)): 209 nM

Cc1csc(OC[C@@H]2CN(Cc3cc4ccc(Cl)cc4[nH]3)CCO2)n1
Ki [1]: 388 nM
Ki ([11]; read-out: Ki): 169 nM

Cc1cccc(CO[C@H]2CCCN(Cc3cc4ccc(Cl)cc4[nH]3)C2)n1
Ki [1]: 52 nM
